# Tests used:
# [1] = melting temperature; fluorescence melt of hairpins on a sequencing array, two-state fit, raised by 9.35 °C to match UV melts; settings: sodium 0.088 M
# Outline: (§1)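 Bootstrapped two-state fits yielded melting temperature and folding enthalpy for library hairpins. Cy3 fluorescence, with annealed Cy3 and quencher oligos, was imaged on a sequenced MiSeq flow cell in 50 mM Na-HEPES pH 8.0, 25 mM NaCl in 2.5 °C steps up to 60 °C, and normalised to pre-quench Cy3 and to control constructs. Four replicates were combined by inverse variance, and fitted temperatures were raised by 9.35 °C to match UV melts.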
# [2] = folding enthalpy; higher = less favourable; fluorescence melt of hairpins on a sequencing array, two-state fit; settings: sodium 0.088 M
# Outline: as §1
Sequence,Tm [1] [°C],folding enthalpy [2] [kcal/mol]
GATCTCGGACGAGATC ((((((....)))))),60.3,-35.1
GTTTCCGAAAGGACAAC ((((((....))).))),39.6,-16.6
GAAGTCCGAAAGGAATTC (((.(((....))).))),50.1,-30.9
GATCTCGACGGAGATC ((((((....)))))),54.3,-48.4
GATCTTGTGAAAGATC ((((((....)))))),51.2,-37.3
GGTATACGAAAGTACACC (((.(((....))).))),40,-28.7
GCGGTAACCCGC ((((....)))),54.2,-27.8
GGACTTGGAAACAAGCCC ((.((((....)))).)),46.1,-31
GGTTGCGAAAGCAATACC ((((((....)))..))),42.9,-13.3
GATCATCTTTATGATC ((((((....)))))),47.9,-32.3
GATCCAACGCTGGATC ((((((....)))))),49.1,-38.3
GATCCACTTCTGGATC ((((((....)))))),50.2,-34.8
GTCCCAGGAAACTGGGAC (((((((....))))))),68.8,-35.7
GGGGCTGGAAACAGCTCC ((.((((....)))).)),57.7,-28.5
GCGCTACCGAAAGGTCGC (((..(((....)))))),51.4,-30.8
GTTGGGTCGAAAGACAAC (((..(((....)))))),38.1,-18.2
GAGATAGGAAACCATCTC (((((.(....).))))),34.1,-23.5
GCTGTGCGAAAGCGGAGC (((..((....))..))),54.9,-22
GAGTTTGAAAAAACTC ((((((....)))))),50.8,-32.2
GCACCGCGAAAGCAGGGC ((.(.((....)).).)),57.5,-16
GAGGGAGAAATCCCTC ((((((....)))))),53.8,-36
GCGGCCGCCGC ((((...)))),55.1,-19.9
GATCATTTCATGATC ((((((...)))))),51.8,-40.6
GATCTCGCCCGAGATC ((((((....)))))),56.2,-39.2

Sequence,Tm [1] [°C],folding enthalpy [2] [kcal/mol]
GGGCCGCGAAAGCGCCCC (((.(((....))).))),68.8,-12.4
GAGCCAGGAAACTAGCTC ((((.((....)).)))),37.4,-26.2
GAGAACGGAAACGCTCTC ((((.((....)).)))),43.2,-28.6
GAATTGGGAAACCAGTTC (((.(((....))).))),39.4,-30.1
GGGGGCGAAAGCCCGCCC ((((((....)))..))),55.6,-9.36
GATCTCCCCTGAGATC ((((((....)))))),51.6,-45.1
GATATGCCGAAAGGCATC (((..(((....)))))),38.5,-7.19
GTCATGGGAAACTGTGAC ((((..(....)..)))),39.1,-32.9
GTGCTGAAAAGCAC (((((....))))),66,-28.1
GTTTGGGGAAACCCAGAC ((.((((....)))).)),44.8,-26.4
GTCACTGGAAACGGTGAC (((((.(....).))))),52.7,-47.5
GGTCTTGGAAACAAGGTC (..((((....))))..),30.4,-12
GGGATAGCGAAAGCTCCC (((..(((....)))))),50.1,-21.8
GCGGAATACCGC ((((....)))),54.2,-21.9
GCCTATGGAAACATGGGC (((.(((....))).))),51.7,-46.6
GCTTTAGGAAACCAAAGC (((((.(....).))))),35.4,-28.3
GTTCAGGAAACTGAAC ((((((....)))))),53.8,-36.7
GCACCCGGAAACGGGCGC ((.((((....)))).)),61.5,-38
GAAGCGGGAAACTGCTTC (((((.(....).))))),53,-40.4
GCTCGTGCGAAAGCAAGC (((..(((....)))))),45.5,-7.01
GATCATAGAATGATC ((((((...)))))),48,-36
GAACACGAAAGTGTTTTC ((((((....)))..))),49,-15.1
GTGTTTACGAAAGTACAC (((..(((....)))))),36.7,-25
GACTTGGGAAACTAAGTC (((((.(....).))))),42.5,-28.2

Sequence,Tm [1] [°C],folding enthalpy [2] [kcal/mol]
GATCATGGCGATGATC ((((((....)))))),51.5,-49.1
GATCAAAAGCTTGATC ((((((....)))))),38,-25.6
GTAATCGGAAACGGTTAC ((((.((....)).)))),46.7,-33.2
GACAACGAAAGTTGAGTC ((((((....)))..))),34.8,-11.2
GTGGCAGGAAACTGTCGC (.(.(((....))).).),45.7,-27.3
GCGGCTTCCGC ((((...)))),57.8,-25.9
GGATGTGGAAACACGTTC (.(.(((....))).).),35.8,-21.3
GGCTTTTCGAAAGAAGCC (((..(((....)))))),45.6,-33.7
GATCCCCGAAAGGGATC (((.(((....)))))),56.2,-29.8
GAACATCCGAAAGGATTC (((..(((....)))))),26.3,-11.7
GCCGACGAAAGTCCGGGC ((((((....)))..))),53,-24.4
GATCGTCCACACGATC ((((((....)))))),53.9,-34.7
GCCCTCGAAAGAGCGGGC ((((((....)))..))),50.1,-29.2
GATCAGTCTTCTGATC ((((((....)))))),51.2,-37.8
GCGGTAATCCGC ((((....)))),56.2,-24.7
GCGGGTTCCGC ((((...)))),57.2,-25.4
GCCGTGCGAAAGCAGAGC ((..(((....)))..)),51.9,-13.5
GCGTCGGACGC ((((...)))),51.7,-24.1
GGCGGAGGAAACTTCGCC ((((.((....)).)))),59,-49.2
GTGTACGAAAGTATCAC ((((((....))).))),43.6,-22.8
GAGAACGAAAGTTTTCTC ((((((....)))..))),38.4,-30.2
GAGGGACCGAAAGGTCTC (((..(((....)))))),38.3,-11.6
GCGTAAGGAAACCTACGC (((((.(....).))))),49,-40
GGACTTGAAAAAGTCC ((((((....)))))),58.2,-41.9

Sequence,Tm [1] [°C],folding enthalpy [2] [kcal/mol]
GCCATCGAAAGATACGGC ((((((....)))..))),41.5,-26.4
GAGGTTGGAAACAACCTC (((((((....))))))),65.8,-43.3
GAAGGGGGAAACCTCTTC ((((.((....)).)))),43.1,-27.7
GATCCTGCGTAGGATC ((((((....)))))),51.4,-44.2
GCGGCTACCGC ((((...)))),57.7,-21
GATCCGTGCCGGATC ((((((...)))))),57.9,-44.5
GTCTGCGGAAACGCAAAC ((.((((....)))).)),38,-15.2
GGGACAGCGAAAGCTCCC (((..(((....)))))),46.1,-19
GCCATTTCGAAAGAAGGC (((..(((....)))))),33.1,-25.1
GCAGCGCGAAAGCGCCGC ((.((((....)))).)),67.4,-15.5
GCATCGCGAAAGCGCGGC ((..(((....)))..)),44.7,-14.8
GGCATCGAAAGATAGCC ((((((....))).))),51.9,-25.6
GATCCGTTCACGGATC ((((((....)))))),67.4,-51
GTGTAAACGAAAGTTCAC (((..(((....)))))),33.7,-18
GTATTTCCGAAAGGATAC (((..(((....)))))),26,-11.8
GAGCACGAAAGTGAACTC ((((((....)))..))),42.9,-20.2
GGACTGGGAAACCAGTTC (.(((((....))))).),50.6,-28.6
GCCTTGGGAAACCAGGGC (((.(((....))).))),52.7,-46.8
GCTTAGGGAAACTTAAGC (((((.(....).))))),37.9,-30
GTTTACCGAAAGGTTAAC (((.(((....))).))),43.7,-24.9
GATCCTCAGTAGGATC ((((((....)))))),49.9,-35.4

# Source: the array DNA melting data of Ke et al. (doi:10.1101/2024.01.08.574731)
